Results reported in ChEMBL document CHEMBL1149310, “A screening library for peptide activated G-protein coupled receptors. 1. The test set” (J Med Chem, 2004).

The molecules below were run against Melanin-concentrating hormone receptor 1 (Rattus norvegicus, UniProt P97639) (assay: Binding affinity to rat MCH1 receptor).
Summary of the method: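 Membranes from mammalian cells stably transfected with rat MCH1 receptor, prepared by nitrogen cavitation (900 psi, ice, 30 min) and differential centrifugation (800g, then 38 000g). Radioligand competition at equilibrium in 50 mM HEPES pH 7.0, 10 mM MgCl2, 2 mM EGTA. Hits were taken to 12-point dose-response curves to derive Ki. Bound and free were separated by filtration over PEI-treated GF-C filters and counted by scintillation.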

Chain of Melanin-concentrating hormone receptor 1 (P97639 whole entry): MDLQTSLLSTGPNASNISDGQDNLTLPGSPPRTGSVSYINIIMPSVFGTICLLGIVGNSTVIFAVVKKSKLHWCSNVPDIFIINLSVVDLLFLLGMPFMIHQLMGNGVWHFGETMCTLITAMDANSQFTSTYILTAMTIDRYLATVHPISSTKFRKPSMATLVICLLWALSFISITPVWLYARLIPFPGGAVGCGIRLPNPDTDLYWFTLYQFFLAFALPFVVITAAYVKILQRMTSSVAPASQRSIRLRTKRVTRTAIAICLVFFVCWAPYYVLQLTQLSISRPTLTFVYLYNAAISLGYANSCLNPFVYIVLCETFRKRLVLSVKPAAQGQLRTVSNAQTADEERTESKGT

| SMILES | Ki |
| --- | --- |
| O=C(Cc1csc2ccccc12)NC[C@@H]1CCCN1Cc1ccc(Cl)c(Cl)c1 | 6000 nM |
| O=C(CCCc1ccccc1)NC[C@@H]1CCCN1CCc1ccccc1 | > 10000 nM |
| O=C(CCc1ccccc1)NC1CCN(Cc2ccc(Cl)c(Cl)c2)C1 (centres undefined) | > 10000 nM |
| O=C(CCCc1ccccc1)NC[C@H]1CCCN1CCc1ccccc1 | 3100 nM |
| O=C(Cc1ccccc1)NC1CCN(CCc2ccccc2)C1 (centres undefined) | > 10000 nM |
| O=C(Cc1ccccc1)NC1CCN(Cc2ccc(Cl)c(Cl)c2)C1 (centres undefined) | 980 nM |
| O=C(Cc1ccc(Oc2ccccc2)cc1)NC1CCN(Cc2ccc(Cl)c(Cl)c2)C1 (centres undefined) | 510 nM |
| Clc1ccc(-c2ccc(CNC3CCN(CC(c4ccccc4)c4ccccc4)C3)o2)cc1 (centres undefined) | 1700 nM |
| CC(CCN1CCC(NCc2ccc(-c3ccc(Cl)cc3)o2)C1)CC(C)(C)C (centres undefined) | 5000 nM |
| O=C(Cc1csc2ccccc12)NC[C@H]1CCCN1Cc1ccc(Cl)c(Cl)c1 | 9800 nM |
| O=C(Cc1ccccc1)NC1CCN(Cc2ccccc2)C1 (centres undefined) | > 10000 nM |
| O=C(Cc1csc2ccccc12)NC1CCN(Cc2ccc(Cl)c(Cl)c2)C1 (centres undefined) | 360 nM |
| O=C(Cc1ccc2c(c1)OCO2)NC1CCN(Cc2ccc(Cl)c(Cl)c2)C1 (centres undefined) | 630 nM |
| COCC1=C(C(=O)OC)[C@H](c2ccc(F)c(F)c2)N(C(=O)NCCCN2CCC(c3cccc(NC(C)=O)c3)CC2)C(=O)N1 [SNAP-7941] | 2 nM |
